Results on three molecules are retold here after ChEMBL document CHEMBL1124824, “Synthesis and biological activity of atrial natriuretic factor analogues: effect of modifications to the disulfide bridge” (J Med Chem, 1990).

Test [1] is filed under the species Rattus norvegicus. Description: Compound was tested for the Cl- excretion for treated over control animals. Format: functional. Put shortly: (§1)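 Male Sprague-Dawley rats (300-325 g) under halothane/lidocaine had femoral artery, femoral vein and bladder cannulated. After at least 1 h of recovery in restraint, they received Ringer's (1.2 mL/h), with 10-min urine collections over a 30-min control period. Infusion of 0.5 μg/kg per min for 30 min and a 30-min Ringer's recovery followed. Na+, K+ and Cl- were measured with an electrolyte analyzer, reported as treated minus control μmol/sample. Volume ratio is treated/control over three consecutive 10-min samples, six animals.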

For test [2], the species on record is Rattus norvegicus. The experiment in a line: Compound was tested for the K+ excretion for treated over control animals. Type of test: functional. Summed up: as §1
The species named for test [3] is Rattus norvegicus. Description: Compound was tested for the Na+ excretion for treated over control animals. Type of test: functional. Summed up:
as §1

The species entered for test [4] is Rattus norvegicus. The experiment in a line: Compound was tested for antihypertensive activity in 5/6 nephrectomized rats. Type of test: functional. Summed up:
(§2)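 Rats were anesthetized with halothane after skin infiltration with 2% lidocaine, and the femoral artery and vein were cannulated. After recovery, arterial pressure was recorded. A saline control period was followed by i.v. infusion in 30-min steps at 0.1, 0.2, 0.5 and 1.0 μg/kg per min (70 μL/kg per min). Hydralazine (100 μg/kg per min) was given for standardization. ED50 is in nmol/kg per min, from six animals.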

In test [5] the test system is Rattus norvegicus. Description: Compound was tested for diuretic activity and the ratio of urine volume for treated over control animals was reported after infused at a dose of 0.5 ug/kg. Format: functional. Summed up:
as §1

Test [6] addresses T1, Atrial natriuretic peptide receptor 2 (Bos taurus, UniProt P46197).
T1 sequence (P46197 whole entry): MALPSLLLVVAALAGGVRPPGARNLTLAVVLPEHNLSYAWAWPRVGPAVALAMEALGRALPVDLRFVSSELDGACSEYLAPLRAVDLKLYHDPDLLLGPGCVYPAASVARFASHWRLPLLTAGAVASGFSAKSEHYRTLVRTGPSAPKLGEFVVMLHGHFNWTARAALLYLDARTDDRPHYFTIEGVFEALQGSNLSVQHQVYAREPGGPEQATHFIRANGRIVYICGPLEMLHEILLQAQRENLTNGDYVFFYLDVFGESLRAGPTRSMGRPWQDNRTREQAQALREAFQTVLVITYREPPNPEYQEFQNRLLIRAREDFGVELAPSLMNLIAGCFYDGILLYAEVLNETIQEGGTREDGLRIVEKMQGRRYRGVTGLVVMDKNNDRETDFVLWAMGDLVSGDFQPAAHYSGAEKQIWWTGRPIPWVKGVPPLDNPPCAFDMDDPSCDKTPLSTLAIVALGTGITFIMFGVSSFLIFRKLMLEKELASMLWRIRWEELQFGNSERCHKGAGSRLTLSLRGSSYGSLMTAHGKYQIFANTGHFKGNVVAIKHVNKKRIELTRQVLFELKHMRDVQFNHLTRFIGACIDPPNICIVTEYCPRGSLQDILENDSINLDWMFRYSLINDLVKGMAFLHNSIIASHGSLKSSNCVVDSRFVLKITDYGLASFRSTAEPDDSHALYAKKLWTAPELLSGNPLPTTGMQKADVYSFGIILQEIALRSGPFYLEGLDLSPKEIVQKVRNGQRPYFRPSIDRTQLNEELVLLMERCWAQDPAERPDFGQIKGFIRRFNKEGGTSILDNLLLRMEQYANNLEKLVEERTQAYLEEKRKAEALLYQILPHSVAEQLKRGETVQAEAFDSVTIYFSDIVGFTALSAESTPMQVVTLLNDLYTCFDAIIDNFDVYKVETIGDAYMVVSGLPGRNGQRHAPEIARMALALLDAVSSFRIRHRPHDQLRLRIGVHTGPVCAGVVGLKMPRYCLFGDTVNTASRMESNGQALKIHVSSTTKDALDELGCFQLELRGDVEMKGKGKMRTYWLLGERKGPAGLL
Description: Binding affinity was determined based on the displacement of [125]r-ANF (99-126) from binding sites on bovine adrenal zona glomerulosa cell membranes (Atrionatriuretic peptide receptor B).

The target of test [7] is T2, Atrial natriuretic peptide receptor 3 (Mus musculus, UniProt P70180).
T2 sequence (P70180 whole entry): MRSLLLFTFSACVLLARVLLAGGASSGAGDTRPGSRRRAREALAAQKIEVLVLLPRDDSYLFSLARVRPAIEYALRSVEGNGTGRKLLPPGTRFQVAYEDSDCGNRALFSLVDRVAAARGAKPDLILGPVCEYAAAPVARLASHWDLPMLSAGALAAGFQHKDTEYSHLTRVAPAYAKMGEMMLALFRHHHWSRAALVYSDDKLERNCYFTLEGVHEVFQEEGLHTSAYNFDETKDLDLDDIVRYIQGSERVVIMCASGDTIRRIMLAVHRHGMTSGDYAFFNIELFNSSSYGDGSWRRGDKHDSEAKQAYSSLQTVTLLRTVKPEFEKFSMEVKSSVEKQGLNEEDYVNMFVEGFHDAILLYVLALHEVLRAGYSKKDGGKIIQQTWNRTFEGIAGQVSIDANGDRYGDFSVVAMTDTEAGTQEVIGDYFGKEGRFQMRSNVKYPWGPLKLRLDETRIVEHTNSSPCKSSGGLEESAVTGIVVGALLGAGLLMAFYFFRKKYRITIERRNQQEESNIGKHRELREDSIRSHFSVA
The experiment in a line: Binding affinity was determined based on the displacement of [125]r-ANF (99-126) from binding sites on mouse fibroblasts (NIH 3T3) cells (Atrionatriuretic peptide receptor C).

For the next test, the species on record is Oryctolagus cuniculus. The experiment in a line: Compound was tested for the inhibition of the stimulated contractions of the superfused rabbit thoracic aortic rings. Format: functional, Aorta. Summed up:
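Rabbit thoracic aorta rings (4 mm) were held isometrically at 10-g resting tension, superfused and precontracted with phenylephrine. Test peptide was added to the superfusate above the tissue in successively higher doses after each recovery. Doses were based on peptide content. EC50 came from the dose-response curve, mean of three determinations ± SEM.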

Test [8] is filed under the species Rattus norvegicus. The experiment in a line: Compound was tested for the Cl- excretion for treated over control animals, the electrolytes tested are. Type of test: functional. Put shortly:
as §1

The species entered for test [9] is Rattus norvegicus. Description: Compound was tested for the K+ excretion for treated over control animals, the electrolytes tested are. Format: functional. Summed up:
as §1

For test [10], the species on record is Rattus norvegicus. The experiment in a line: Compound was tested for the Na+ excretion for treated over control animals, the electrolytes tested are. Type of test: functional. Summed up: as §1
The species entered for test [11] is Rattus norvegicus. Description: Compound was tested for antihypertensive activity in DOCA nephrectomized rats. Format: functional. Summed up:
as §2

Test [12] is filed under the species Rattus norvegicus. The experiment in a line: Compound was tested for the Cl- excretion for treated over control animals. Format: functional. Put shortly:
as §1

SMILES strings stand for the structures. Positions of bridges follow the written chain, without caps; N, C: chain ends. Non-standard residues stand in square brackets, D forms with d. Residues, ends and D or L forms follow the SMILES beside them. Asu = N[C@@H](CCCCCC(=O)O)C(=O)O; Mpa = O=C(O)CCS

Consider `CC[C@H](C)[C@@H]1NC(=O)[C@H](CCCN=C(N)N)NC(=O)[C@H](CC(=O)O)NC(=O)[C@H]([C@@H](C)CC)NC(=O)[C@H](CCCN=C(N)N)NC(=O)CNC(=O)CNC(=O)[C@H](Cc2ccccc2)NC(=O)CCCCC[C@@H](C(=O)N[C@@H](CC(N)=O)C(=O)N[C@@H](CO)C(=O)N[C@@H](Cc2ccccc2)C(=O)N[C@@H](CCCN=C(N)N)C(=O)N[C@@H](Cc2ccc(O)cc2)C(=O)O)NC(=O)CNC(=O)[C@H](CC(C)C)NC(=O)CNC(=O)[C@H](CO)NC(=O)[C@H](CCC(N)=O)NC(=O)[C@H](C)NC(=O)CNC1=O` (FGGRIDRIGAQSGLG[Asu]NSFRY-OH; lactam N-16), for which the results for the Electrolyte excretion in the test filed under Rattus norvegicus [1], in the test filed under Rattus norvegicus [2] and in the test filed under Rattus norvegicus [3] were 10 uM sample-1, 0 uM sample-1 and 4.8 uM sample-1, respectively. In the test listed under Rattus norvegicus [4], this molecule yielded an ED50 of 5.7 nM/min/kg. In the test with Rattus norvegicus [5], the Ratio was 2.1.

Consider `CC[C@H](C)[C@@H]1NC(=O)[C@H](CCCN=C(N)N)NC(=O)[C@H](CC(=O)O)NC(=O)[C@H]([C@@H](C)CC)NC(=O)[C@H](CCCN=C(N)N)NC(=O)CNC(=O)CNC(=O)[C@H](Cc2ccccc2)NC(=O)CCSSC[C@@H](C(=O)N[C@@H](CC(N)=O)C(=O)N[C@@H](CO)C(=O)N[C@@H](Cc2ccccc2)C(=O)N[C@@H](CCCN=C(N)N)C(=O)N[C@@H](Cc2ccc(O)cc2)C(=O)O)NC(=O)CNC(=O)[C@H](CC(C)C)NC(=O)CNC(=O)[C@H](CO)NC(=O)[C@H](CCC(N)=O)NC(=O)[C@H](C)NC(=O)CNC1=O` ([Mpa]FGGRIDRIGAQSGLGCNSFRY-OH; disulfide 1-17), for which the values for the IC50 in [6] and in [7] were 1.03 nM and 0.22 nM, respectively. The same molecule showed an EC50 in the test filed under Oryctolagus cuniculus of 1.1e-10 M 50ul-1. In addition, the Electrolyte excretion is 52.9 uM sample-1 in the test listed under Rattus norvegicus [8], 22.6 uM sample-1 in the test listed under Rattus norvegicus [9] and 30.4 uM sample-1 in the test filed under Rattus norvegicus [10]. For the same molecule, the ED50 is 1.5 nM/min/kg in the test listed under Rattus norvegicus [4] and 1.1 nM/min/kg in the test listed under Rattus norvegicus [11]. The Ratio in the test with Rattus norvegicus [5] is given as 1.7.

For `CC[C@H](C)[C@@H]1NC(=O)[C@H](CCCN=C(N)N)NC(=O)[C@H](CC(=O)O)NC(=O)[C@H]([C@@H](C)CC)NC(=O)[C@H](CCCN=C(N)N)NC(=O)CNC(=O)CNC(=O)[C@H](Cc2ccccc2)NC(=O)CCC=CC[C@@H](C(=O)N[C@@H](CC(N)=O)C(=O)N[C@@H](CO)C(=O)N[C@@H](Cc2ccccc2)C(=O)N[C@@H](CCCN=C(N)N)C(=O)N[C@@H](Cc2ccc(O)cc2)C(=O)O)NC(=O)CNC(=O)[C@H](CC(C)C)NC(=O)CNC(=O)[C@H](CO)NC(=O)[C@H](CCC(N)=O)NC(=O)[C@H](C)NC(=O)CNC1=O`, the Electrolyte excretion in the test filed under Rattus norvegicus [12] amounted to 7.3 umol/sample; in the test listed under Rattus norvegicus [2], 3.2 uM sample-1; in the test listed under Rattus norvegicus [3] it was 0.4 uM sample-1. For the same molecule, the ED50 in the test filed under Rattus norvegicus [4] was determined as 1.2 nM/min/kg. Besides, the Ratio in the test with Rattus norvegicus [5] was determined as 2.5.

A word on the IC50: it is the concentration that inhibits the measured activity by half. A high value points to weaker potency.
